GalR3 antagonist: GalR3 antagonists in HEK293 cells, primary screen, cell-based, fluorescence readout; HEK293 GalR3-CNG cAMP membrane potential fluorescence; galR3 body fused to GalR1 C-terminus; hit rate 0.44% among 360,000; AID 651719, 2012; Galanin receptor type 3 (Homo sapiens), O60755; inhibition, % at 3 µM;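 active means inhibition above the screen-wide average plus 3 SD, cut at about 13% in these data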;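 further: forskolin and galanin both at EC90 stimulate the cells; cAMP rise reported by CNG channel membrane potential dye signal; 0% = forskolin plus galanin with DMSO and 100% = forskolin alone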
Target sequence (O60755 1-299 limits assumed): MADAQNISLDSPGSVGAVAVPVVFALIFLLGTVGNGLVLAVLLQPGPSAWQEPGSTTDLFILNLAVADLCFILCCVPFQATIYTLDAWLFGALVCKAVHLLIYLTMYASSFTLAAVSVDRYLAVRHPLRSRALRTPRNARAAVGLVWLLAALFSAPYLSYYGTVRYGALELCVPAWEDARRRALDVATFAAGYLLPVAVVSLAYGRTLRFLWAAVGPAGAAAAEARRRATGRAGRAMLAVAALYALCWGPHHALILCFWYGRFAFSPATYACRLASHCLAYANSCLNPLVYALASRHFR
Env fusion inh: inhibitors of HIV-1 Env-driven cell-cell fusion, primary screen, HeLa-JRFL effector, CEM21 target cells, luciferase; inhibition, % at 12.3 µM; hit rate 1.1% among 360,000;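 active means mean replicate inhibition score of at least 50 and every replicate individually at or above 50; inconclusive means only one of the two criteria met; inactive means mean below 50 and not all replicates reaching 50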;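 further: 0% = plate neutral controls and 100% = maraviroc near 300 nM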
FXN GAA850 act: FXN promoter activators, primary screen, cell-based, luciferase luminescence, HEK293 lucGAA850 | hit rate 0.56% among 360,000 | activation, % at 6 µM | HEK293 lucGAA850 FXN promoter luciferase reporter, 24 h; percent of 10 µM SAHA response;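 active means activation above the average of all compounds screened plus 3 SD, cutoff fixed separately per campaign, cut at about 7.5% in these data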;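 further: 0% = DMSO wells and 100% = 10 µM SAHA wells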
V-ATPase pH: regulators of yeast V-ATPase proton pumping, primary screen, pHLuorin cytosolic pH fluorescence; hit rate 0.37% among 350,000; AID 504577, 2011; S. cerevisiae; response, % at 10 µM; in the data active means response mostly above about 7.3%, no sharp cut-off; inactive means mostly below about 5.4%; further: actives read high
NR2E3 ag-1: inhibitors of NR2E3-RetCOR corepressor binding, primary screen, NR2E3 agonist project, biochemical, TR-FRET, GST-NR2E3, biotin-RetCOR | 1536-well | inhibition of corepressor binding, % at 4.78 µM | hit rate 0.12% among 320,000 | AID 2300, 2010;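 active means percent inhibition above the cutoff of mean plus 3 SD of all tested compounds, set per screening campaign, cut at about 20% in these data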;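 further: 0% = DMSO wells and 100% = biotin wells as full block of FRET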
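Test system – NR2E3–RetCOR corepressor complex · Quantity – NR2E3 fusion 1.35 nM · Buffer or medium – Tris pH 7.5 · Incubation – Compound–protein incubation for 5 h at 4 °C · Technique – TR-FRET, Eu(K)-anti-GST donor, streptavidin-D2 acceptor, ex 340, em 617/671 nm · Evaluation – percent inhibition of 671/617 nm emission ratio versus biotin and DMSO controls · Plate – 1536-well format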
NR2E3 ag-2: NR2E3 agonists in two-hybrid cells, primary screen, cell-based, luminescence, CHO-S, Gal4-NCOR/VP16-NR2E3; luciferase; inhibition of corepressor binding, % at 3.98 µM; hit rate 0.35% among 360,000; AID 602229, 2012;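 active means inhibition above the mean of all tested compounds plus 3 SD, cut at about 70% in these data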;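 further: 0% = DMSO with NR2E3 transfected cells and 100% = cells lacking NR2E3 construct; higher means lower luciferase signal from less NR2E3 corepressor binding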
* marks the source's active call; other numbers are inactive results; [ ] = another dose, or the depositor's remark. Sampled rows, rich in hits. Any-hit rate of the full collection: about 2.2%.

How did COc1ccc(CN2CCOCCOCCN(Cc3ccc(OC)cc3)CCOCCOCC2)cc1 do in these assays?
GalR3 antagonist: -5.8; Env fusion inh: 30.2; FXN GAA850 act: 0.1; V-ATPase pH: 1.9; NR2E3 ag-1: -3.1; NR2E3 ag-2: -12.8

Results for COC(=O)Cn1cnc2c(Cl)nc(F)nc21 ?
GalR3 antagonist: -5.5; Env fusion inh: 88.8*; FXN GAA850 act: -1.2; V-ATPase pH: 3.1; NR2E3 ag-2: 5.0

Results for COc1ccc2nc(N/C(N)=N/S(C)(=O)=O)nc(C)c2c1 ?
GalR3 antagonist: -8.2; Env fusion inh: 60.7*; FXN GAA850 act: 2.6; V-ATPase pH: 0.7; NR2E3 ag-1: -4.0; NR2E3 ag-2: -3.5

How did O=C(Cn1cc(C(=O)c2cccs2)c2ccccc21)NCC1CCCO1 (stereo not drawn) do in these assays?
GalR3 antagonist: -0.9; Env fusion inh: -39.6; FXN GAA850 act: 0.5; V-ATPase pH: -0.4; NR2E3 ag-1: -2.7; NR2E3 ag-2: -2.6

What do the screens show for `O=C(N[C@@H]1CC[C@@H](CC(=O)N2CCCCC2)O[C@@H]1CO)c1ccc2c(c1)OCO2`?
Env fusion inh: 8.0[16.7 µM]

What do the screens show for `CO[C@H]1CN(C)C(=O)c2ccc(NS(=O)(=O)CC(F)(F)F)cc2OC[C@@H](C)N(C(=O)c2ccc3c(c2)OCO3)C[C@@H]1C`?
Env fusion inh: -8.5[16.7 µM]

How did O=C(C[C@@H]1CC[C@@H]2[C@H](COC[C@@H](O)CN2C(=O)c2ccccc2)O1)NCCCN1CCOCC1 do in these assays?
Env fusion inh: 0.2[16.7 µM]

What do the screens show for `O=C(CSc1nc2ccccc2c(=O)[nH]1)Nc1cccc([N+](=O)[O-])c1`?
GalR3 antagonist: -0.8; Env fusion inh: 63.1*; FXN GAA850 act: -0.8; V-ATPase pH: -2.3; NR2E3 ag-1: 4.0; NR2E3 ag-2: -30.6

What do the screens show for `CCOC(=O)c1sc(NC(=O)Nc2ccc(Cl)cc2)cc1C`?
GalR3 antagonist: -2.2; Env fusion inh: 74.5*; FXN GAA850 act: 1.6; V-ATPase pH: 3.1; NR2E3 ag-1: 3.9; NR2E3 ag-2: 44.9

What do the screens show for `CCOC(=O)/C(=N/Nc1ccccc1)c1csc(Nc2ccccc2)n1`?
GalR3 antagonist: -1.3; Env fusion inh: -13.3; FXN GAA850 act: 7.4; V-ATPase pH: -1.0; NR2E3 ag-1: -1.2; NR2E3 ag-2: -25.3

What do the screens show for `C[C@H](CO)N1C[C@H](C)[C@H](CN(C)Cc2ccc(Cl)c(Cl)c2)Oc2c(NC(=O)c3ccncc3)cccc2C1=O`?
Env fusion inh: -8.4[16.7 µM]

How did C[C@@H]1CN([C@H](C)CO)C(=O)c2cc(NC(=O)Nc3ccc(F)cc3)ccc2O[C@@H](C)CCCCO[C@H]1CN(C)Cc1ccc(C(F)(F)F)cc1 do in these assays?
Env fusion inh: 67.9*[16.7 µM]

Results for Cc1ccc(S(=O)(=O)CCC(=O)c2cccc([N+](=O)[O-])c2)cc1 ?
GalR3 antagonist: -1.2; Env fusion inh: -8.2; FXN GAA850 act: 0.8; V-ATPase pH: 27.9*; NR2E3 ag-1: 1.6; NR2E3 ag-2: 10.5

What do the screens show for `COc1cc2c(cc1OC)-c1cc(NC3CC3)nc(=O)n1CC2`?
GalR3 antagonist: 1.9; FXN GAA850 act: 3.0; V-ATPase pH: 8.1; NR2E3 ag-1: -0.4; NR2E3 ag-2: 24.8

Results for O=S(=O)(N[C@H]1CC[C@H](CCn2cc(C3(O)CCCC3)nn2)O[C@H]1CO)c1ccccc1 ?
Env fusion inh: 24.7[16.7 µM]

What do the screens show for `CS(=O)(=O)c1ncc(Cl)c(C(=O)Nc2ccc(N3CCOCC3)cc2)n1`?
FXN GAA850 act: -4.6; V-ATPase pH: -2.9; NR2E3 ag-1: 1.7; NR2E3 ag-2: 1.0
